Among the data in ChEMBL document CHEMBL3525963, “Tissue distribution and elimination of [14C]apixaban in rats” (Drug Metab Dispos, 2011) are Radiolabel recovery, AUC and Cmax values, retold here.

What all share (format): ADME, organism-based
Conditions in all cases: in vivo

The subject of data set [1] is Rattus norvegicus. As to the kind of experiment: Biodistribution in male Sprague-Dawley rat pituitary gland at 5 mg/kg, po administered as single dose measured after 1 hr. Also noted: dose 5 mg/kg, dosed compound name [14C]-apixaban, route oral.
Data set [2] relates to Rattus norvegicus. As to the kind of experiment: Biodistribution in pregnant Sprague-Dawley rat bone marrow at 5 mg/kg, po administered as single dose measured after 24 hrs. Also on record: dose 5 mg/kg, dosed compound name [14C]-apixaban, route oral. A digest of the protocol: (§1)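 Fasted pregnant SD rats (n=6, 270-319 g) each received one oral gavage dose of [14C]apixaban, 5 mg/kg (100 μCi/kg), in 0.5% Tween 80/Labrafil. One rat was killed at each of 0.5, 1, 4, 8, 24 and 48 h. Carcasses were frozen in hexane/dry ice, cut into 40 µm sagittal sections, exposed to phosphor plates and quantified against [14C]glucose standards as µg eq/g. LLOQ was 0.037 µg eq/g.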

The test system of data set [3] is Muscle tissue. As to the kind of experiment: Biodistribution in male Sprague-Dawley rat muscle at 5 mg/kg, po administered as single dose measured after 4 hrs. Also on record: dose 5 mg/kg, dosed compound name [14C]-apixaban, route oral. A digest of the protocol:
(§2)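 [14C]apixaban (1.0 mg/mL, 20 μCi/mL) in 0.5% Tween 80 in Labrafil, given by oral gavage at 100 μCi/kg to male rats (225-252 g) fasted overnight through 4 h post-dose. One rat per time point. Carcasses frozen in hexane/dry ice and cut into 40 µm sagittal sections. QWBA read on phosphor plates against [14C]glucose standards, reported as µg eq/g. LLOQ 0.037 µg eq/g.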

The test system of a further data set is Harderian gland. As to the kind of experiment: Biodistribution in pregnant Sprague-Dawley rat harderian gland at 5 mg/kg, po administered as single dose measured after 4 hrs. Also noted: dose 5 mg/kg, dosed compound name [14C]-apixaban, route oral.
For data set [4], the system named is Rattus norvegicus. As to the kind of experiment: Biodistribution in fetal brain of pregnant Sprague-Dawley rat at 5 mg/kg, po administered as single dose measured after 24 hrs. Also noted: dose 5 mg/kg, dosed compound name [14C]-apixaban, route oral. A digest of the protocol:
(§3)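 Quantitative whole-body autoradiography was run after a single 5 mg/kg (100 μCi/kg) oral gavage to fasted female or pregnant SD rats, one rat per time point. Carcasses were frozen in hexane/dry ice, and 40 µm sagittal sections were dried at −20°C for at least 48 h. Sections were exposed to a phosphor plate alongside [14C]glucose standards (0.001–6.5 µCi/g). Results are µg eq/g, with LLOQ 0.037 µg eq/g.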

Another data set deals with Heart. As to the kind of experiment: Biodistribution in female Sprague-Dawley rat heart at 5 mg/kg, po administered as single dose measured after 8 hrs. Also noted: dose 5 mg/kg, dosed compound name [14C]-apixaban, route oral. A digest of the protocol:
as §3

Data set [5] concerns Rattus norvegicus. As to the kind of experiment: Biodistribution in male Sprague-Dawley rat pituitary gland at 5 mg/kg, po administered as single dose measured after 24 hrs. Also on record: dose 5 mg/kg, dosed compound name [14C]-apixaban, route oral. A digest of the protocol:
(§4)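 Fasted male SD rats (225-252 g) each received one oral gavage dose of [14C]apixaban, 5 mg/kg (100 μCi/kg), in 0.5% Tween 80/Labrafil vehicle. One rat was killed per time point, from 0.5 to 168 h. Frozen carcasses were cut into 40 µm sagittal whole-body sections and read by QWBA phosphor imaging against [14C]glucose calibrants. Results are in µg apixaban eq/g; BLQ <0.037 µg eq/g.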

For data set [6], the system named is Rattus norvegicus. As to the kind of experiment: Biodistribution in fetal liver of pregnant Sprague-Dawley rat at 5 mg/kg, po administered as single dose measured after 24 hrs. Also noted: dose 5 mg/kg, dosed compound name [14C]-apixaban, route oral. The procedure, abridged: as §1
The test system of a further data set is Spleen. As to the kind of experiment: Biodistribution in male Sprague-Dawley rat spleen at 5 mg/kg, po administered as single dose measured after 4 hrs. Also on record: dose 5 mg/kg, dosed compound name [14C]-apixaban, route oral. A digest of the protocol:
as §2

The subject of another data set is Liver. As to the kind of experiment: Biodistribution in male Sprague-Dawley rat liver at 5 mg/kg, po administered as single dose measured after 0.5 hrs. Also on record: dose 5 mg/kg, dosed compound name [14C]-apixaban, route oral. A digest of the protocol:
as §2

Data set [7] concerns Blood. As to the kind of experiment: AUC (0 to infinity) in lactating Sprague-Dawley rat blood at 5 mg/kg, po administered as single dose. Also noted: time infinity, dose 5 mg/kg, dosed compound name [14C]-apixaban, route oral.
Data set [8] deals with Rattus norvegicus. As to the kind of experiment: Biodistribution in pregnant Sprague-Dawley rat bone marrow at 5 mg/kg, po administered as single dose measured after 8 hrs. Also noted: dose 5 mg/kg, dosed compound name [14C]-apixaban, route oral.
Data set [9] deals with Blood. As to the kind of experiment: Biodistribution in female Sprague-Dawley rat blood at 5 mg/kg, po administered as single dose measured after 8 hrs. Also on record: dose 5 mg/kg, dosed compound name [14C]-apixaban, route oral. A digest of the protocol:
(§5)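 [¹⁴C]Apixaban given by oral gavage at 5 mg/kg (100 μCi/kg) in 0.5% Tween 80 in Labrafil (1.0 mg/mL dosing solution) to rats fasted overnight through 4 h post-dose. One rat per time point; carcass frozen in hexane/dry ice. Quantitative whole-body autoradiography used 40 µm sagittal sections and a phosphor imaging plate calibrated with [¹⁴C]glucose standards (0.001–6.5 μCi/g). Read-out in µg eq apixaban/g; LLOQ 0.037 μg eq/g.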

Data set [10] has as its system Rattus norvegicus. As to the kind of experiment: Biodistribution in fetal liver of pregnant Sprague-Dawley rat at 5 mg/kg, po administered as single dose measured after 4 hrs. Also on record: dose 5 mg/kg, dosed compound name [14C]-apixaban, route oral. The procedure, abridged:
(§6)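 Pregnant rats, 270-319 g and fasted overnight, received [14C]apixaban by oral gavage at 100 μCi/kg in 0.5% Tween 80/Labrafil. One dam per time point was euthanized and frozen in hexane/dry ice. Fetal tissue radioactivity was measured by QWBA on 40 µm sagittal sections calibrated with [14C]glucose standards. Values are in µg eq/g, with LLOQ 0.037 μg eq/g.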

The next data set relates to Thymus. As to the kind of experiment: Biodistribution in female Sprague-Dawley rat thymus at 5 mg/kg, po administered as single dose measured after 8 hrs. Also noted: dose 5 mg/kg, dosed compound name [14C]-apixaban, route oral. The procedure, abridged:
as §3

Data set [11] has as its system Blood. As to the kind of experiment: Biodistribution in female Sprague-Dawley rat blood at 5 mg/kg, po administered as single dose measured after 0.5 hrs. Also on record: dose 5 mg/kg, dosed compound name [14C]-apixaban, route oral. A digest of the protocol:
as §5

The subject of data set [12] is Blood. As to the kind of experiment: Cmax in lactating Sprague-Dawley rat blood at 5 mg/kg, po administered as single dose. Also on record: dose 5 mg/kg, dosed compound name [14C]-apixaban, route oral. The procedure, abridged:
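Lactating SD rats received a single oral gavage of 5 mg/kg (108 μCi/kg) in 0.5% Tween 80/Labrafil. Three rats were sampled per time point at 0.5-24 h. Oxytocin was given sc 15 min before milking under anesthesia. Milk, blood and plasma were counted in duplicate by liquid scintillation for 10 min and expressed as apixaban equivalents.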

For data set [13], the system named is Muscle tissue. As to the kind of experiment: Biodistribution in pregnant Sprague-Dawley rat muscle at 5 mg/kg, po administered as single dose measured after 24 hrs. Also noted: dose 5 mg/kg, dosed compound name [14C]-apixaban, route oral. A digest of the protocol:
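Pregnant SD rats (270-319 g) were fasted overnight and given one oral gavage of 5 mg/kg (100 μCi/kg) in 0.5% Tween 80 in Labrafil. One rat was euthanized per time point (0.5, 1, 4, 8, 24, 48 h) and the carcass frozen. 40 µm sagittal sections were phosphor-imaged against [14C]glucose standards and results reported as µg eq/g; LLOQ 0.037 µg eq/g.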

Another data set concerns Lung. As to the kind of experiment: Biodistribution in female Sprague-Dawley rat lung at 5 mg/kg, po administered as single dose measured after 4 hrs. Also noted: dose 5 mg/kg, dosed compound name [14C]-apixaban, route oral. The procedure, abridged:
as §5

Data set [14] concerns Rattus norvegicus. As to the kind of experiment: Biodistribution in fetal kidney of pregnant Sprague-Dawley rat at 5 mg/kg, po administered as single dose measured after 1 hr. Also on record: dose 5 mg/kg, dosed compound name [14C]-apixaban, route oral. A digest of the protocol: as §6
The test system of data set [15] is Blood. As to the kind of experiment: Biodistribution in male Sprague-Dawley rat blood at 5 mg/kg, po administered as single dose measured after 24 hrs. Also on record: dose 5 mg/kg, dosed compound name [14C]-apixaban, route oral. A digest of the protocol: as §4
Another data set deals with Brain. As to the kind of experiment: Biodistribution in female Sprague-Dawley rat brain at 5 mg/kg, po administered as single dose measured after 24 hrs. Also noted: dose 5 mg/kg, dosed compound name [14C]-apixaban, route oral. The procedure, abridged:
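[14C]Apixaban (1.0 mg/mL, 20 μCi/mL in 0.5% Tween 80 in Labrafil) given as a single oral gavage of 5 mg/kg (100 μCi/kg) to fasted female SD rats, one rat per time point. Carcasses were frozen in hexane/dry ice and cut into 40 µm sagittal sections for QWBA against [14C]glucose standards. Brain radioactivity is reported as µg eq/g, with LLOQ 0.037 µg eq/g.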

In the next data set the test system is Adrenal gland. As to the kind of experiment: Biodistribution in female Sprague-Dawley rat adrenal gland at 5 mg/kg, po administered as single dose measured after 1 hr. Also on record: dose 5 mg/kg, dosed compound name [14C]-apixaban, route oral. The procedure, abridged: as §5

For the compound `COc1ccc(-n2nc(C(N)=O)c3c2C(=O)N(c2ccc(N4CCCC[14C]4=O)cc2)CC3)cc1`, the Radiolabel recovery with Rattus norvegicus [1] is given as 0.59 ugequiv/g; in the data set on Rattus norvegicus [2], “Not detected assumed BLQ”; with Muscle tissue [3], 0.27 ugequiv/g; in the data set on Harderian gland it was 1.1 ugequiv/g; in the data set on Rattus norvegicus [4], “Not detected assumed BLQ”; in the data set on Heart it was 0.11 ugequiv/g. Further, the Radiolabel recovery result in the data set with Rattus norvegicus [5] was “Not detected assumed BLQ”; in the data set on Rattus norvegicus [6], “Not sampled as not visualised in autoradiograph”; in the data set with Spleen, 0.28 ugequiv/g; with Liver, 0.81 ugequiv/g; in the data set on Rattus norvegicus [8], 0.06 ugequiv/g; in the data set on Blood [9], 0.17 ugequiv/g. Moreover, the Radiolabel recovery is 0.32 ugequiv/g in the data set on Rattus norvegicus [10]; 0.09 ugequiv/g in the data set on Thymus; 0.4 ugequiv/g in the data set on Blood [11]; “Not detected assumed BLQ” in the data set on Muscle tissue [13]; 0.51 ugequiv/g in the data set on Lung; 0.2 ugequiv/g with Rattus norvegicus [14]. Besides, the Radiolabel recovery result in the data set with Blood [15] is listed as “Not sampled as not visualised in autoradiograph”; in the data set with Brain it was below 0.037 ugequiv/g; in the data set on Adrenal gland it was 1.1 ugequiv/g. Besides, the AUC with Blood [7] is 1960 ngequiv.hr/g. This compound gave a Cmax with Blood [12] of 514 ngequiv/g.
